Measurements: ChEMBL document CHEMBL3286210, “Discovery of 3-aryl-3-ethoxypropanoic acids as orally active GPR40 agonists” (Bioorg Med Chem Lett, 2014)
Calls of active or inactive are those of the source. The rule behind the calls is not given here.

How the values were obtained:
[1] = molecular target: Free fatty acid receptor 1 (Homo sapiens, UniProt O14842); test: Agonist activity at human GPR40 expressed in CHO cells by calcium flux assay; assay type: functional, cell-based
Procedure, shortened: (§1)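 Intracellular calcium flux read in CHO cells transfected with GPR40; values are means of two or three independent experiments.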

[2] = molecular target: Free fatty acid receptor 1 (Rattus norvegicus, UniProt Q8K3T4); test: Agonist activity at rat GPR40 expressed in CHO cells by calcium flux assay; assay type: functional, cell-based; procedure, shortened: as §1
Free fatty acid receptor 1 (Rattus norvegicus, UniProt Q8K3T4), sequence (Q8K3T4 whole entry): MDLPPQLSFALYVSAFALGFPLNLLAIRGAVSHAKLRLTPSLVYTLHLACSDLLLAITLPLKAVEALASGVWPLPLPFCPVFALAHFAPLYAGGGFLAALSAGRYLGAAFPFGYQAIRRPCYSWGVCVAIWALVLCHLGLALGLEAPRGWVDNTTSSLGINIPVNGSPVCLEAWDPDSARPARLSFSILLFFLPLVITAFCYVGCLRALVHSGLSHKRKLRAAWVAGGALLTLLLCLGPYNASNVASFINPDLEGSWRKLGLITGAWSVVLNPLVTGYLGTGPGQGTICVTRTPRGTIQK

[3] = Lipophilicity, log D of the compound at pH 7.4; assay type: physicochemical; conditions: buffer
[4] = Clearance in F344 rat at 10 mg/kg, iv; assay type: ADME, organism-based; set-up: dose 10 mg/kg, route intravenous; conditions: in vivo
Procedure, shortened: (§2)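 F344 rats; single dose given iv at 10 mg/kg or orally at 10 mg/kg (some compounds iv 2 mg/kg and po 3 mg/kg); plasma drug levels used to derive pharmacokinetic parameters.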

[5] = Half life in F344 rat at 10 mg/kg, iv; assay type: ADME, organism-based; set-up: dose 10 mg/kg, route intravenous; conditions: in vivo; procedure, shortened: as §2
[6] = AUC in F344 rat at 10 mg/kg, po; assay type: ADME, organism-based; set-up: dose 10 mg/kg, route oral; conditions: plasma; procedure, shortened: as §2
[7] = Volume of distribution at steady state in F344 rat at 10 mg/kg, iv; assay type: ADME, organism-based; set-up: dose 10 mg/kg, route intravenous; conditions: in vivo, read-out: Vdss; procedure, shortened: as §2
[8] = Cmax in F344 rat at 10 mg/kg, po; assay type: ADME, organism-based; set-up: dose 10 mg/kg, route oral; conditions: in vivo; procedure, shortened: as §2
[9] = Oral bioavailability in F344 rat at 10 mg/kg; assay type: ADME, organism-based; conditions: in vivo; procedure, shortened: as §2
[10] = species on record: Homo sapiens; test: Inhibition of mitochondrial respiratory chain complex 1 (unknown origin) at 100 uM
Procedure, shortened: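 Compound tested at 100 μM. Read-out is percent inhibition of mitochondrial respiratory chain complex 1.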

[11] = Oral bioavailability in F344 rat; assay type: ADME, organism-based; conditions: in vivo; procedure, shortened: as §2
[12] = Cmax in diabetic Zucker fatty rat model measured during OGTT at 3 mg/kg, po administered 30 mins prior to glucose challenge; assay type: ADME, organism-based; set-up: dose 3 mg/kg, route oral; conditions: in vivo
Procedure, shortened: (§3)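 Plasma exposure (Cmax, AUC) measured during OGTT in overnight-fasted Zucker fatty rats dosed orally 30 min before a 2 g/kg glucose challenge.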

[13] = system: Rattus norvegicus; test: Antidiabetic activity in diabetic Zucker fatty rat model assessed as increase in insulin level measured during OGTT at 1 to 10 mg/kg, po administered 30 mins prior to glucose challenge; assay type: functional, organism-based
Procedure, shortened: (§4)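 Nine-week-old Zucker fatty rats fasted overnight; vehicle or compound given orally (1–10 mg/kg) 30 min before oral glucose load of 2 g/kg; blood sampled for plasma glucose and insulin; mean ± S.E., n = 6.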

[14] = AUC in diabetic Zucker fatty rat model measured during OGTT at 3 mg/kg, po administered 30 mins prior to glucose challenge; assay type: ADME, organism-based; set-up: dose 3 mg/kg, route oral; conditions: in vivo
Procedure, shortened: (§5)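 9-week-old Zucker fatty rats were fasted overnight and given vehicle or compound orally 30 min before an oral glucose tolerance test with a 2 g/kg glucose challenge. Blood was sampled during the OGTT, and plasma exposure was reported as Cmax (µg/ml) and AUC (µg h/ml).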

[15] = Oral bioavailability in F344 rat at 3 mg/kg; assay type: ADME, organism-based; conditions: in vivo
Procedure, shortened: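 F344 rats. Bioavailability from an iv dose of 2 mg/kg paired with an oral dose of 3 mg/kg.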

[16] = Cmax in diabetic Zucker fatty rat model measured during OGTT at 10 mg/kg, po administered 30 mins prior to glucose challenge; assay type: ADME, organism-based; set-up: dose 10 mg/kg, route oral; conditions: in vivo; procedure, shortened: as §3
[17] = AUC in diabetic Zucker fatty rat model measured during OGTT at 10 mg/kg, po administered 30 mins prior to glucose challenge; assay type: ADME, organism-based; set-up: dose 10 mg/kg, route oral; conditions: in vivo; procedure, shortened: as §5
[18] = AUC in F344 rat at 3 mg/kg, po; assay type: ADME, organism-based; set-up: dose 3 mg/kg, route oral; conditions: plasma
[19] = Clearance in F344 rat at 2 mg/kg, iv; assay type: ADME, organism-based; set-up: dose 2 mg/kg, route intravenous; conditions: in vivo
Procedure, shortened: (§6)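 F344 rats, single iv dose of 2 mg/kg, plasma pharmacokinetic parameters determined.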

[20] = AUC in diabetic Zucker fatty rat model measured during OGTT at 1 mg/kg, po administered 30 mins prior to glucose challenge; assay type: ADME, organism-based; set-up: dose 1 mg/kg, route oral; conditions: in vivo; procedure, shortened: as §5
[21] = Cmax in diabetic Zucker fatty rat model measured during OGTT at 1 mg/kg, po administered 30 mins prior to glucose challenge; assay type: ADME, organism-based; set-up: dose 1 mg/kg, route oral; conditions: in vivo; procedure, shortened: as §3
[22] = Cmax in F344 rat at 3 mg/kg, po; assay type: ADME, organism-based; set-up: dose 3 mg/kg, route oral; conditions: in vivo
Procedure, shortened: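 F344 rats, single oral dose of 3 mg/kg, plasma pharmacokinetic parameters determined.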

[23] = system: MIN6; test: Insulinotropic effect in mouse MIN6 cells in presence of 25 mM glucose; assay type: functional, cell-based
Procedure, shortened: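 MIN6 mouse insulinoma cells exposed to compound from 0.001 to 10 µM with 25 mM glucose; insulin secreted into medium measured; mean ± S.E. of 4 wells.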

[24] = system: Rattus norvegicus; test: Antidiabetic activity in diabetic Zucker fatty rat model assessed as reduction of blood glucose level at 3 mg/kg, po administered 30 mins prior to glucose challenge by oral glucose tolerance test relative to sitagliptin; assay type: functional
[25] = Half life in F344 rat at 2 mg/kg, iv; assay type: ADME, organism-based; set-up: dose 2 mg/kg, route intravenous; conditions: in vivo; procedure, shortened: as §6
[26] = Volume of distribution at steady state in F344 rat at 2 mg/kg, iv; assay type: ADME, organism-based; set-up: dose 2 mg/kg, route intravenous; conditions: in vivo, read-out: Vdss; procedure, shortened: as §6
[27] = system: Rattus norvegicus; test: Antidiabetic activity in po dosed diabetic Zucker fatty rat model assessed as reduction of blood glucose level administered 30 mins prior to glucose challenge by oral glucose tolerance test; assay type: functional, organism-based; procedure, shortened: as §4
[28] = system: Rattus norvegicus; test: Antidiabetic activity in diabetic Zucker fatty rat model assessed as reduction of blood glucose level at 10 mg/kg, po administered 30 mins prior to glucose challenge by oral glucose tolerance test; assay type: functional, organism-based; set-up: dose 10 mg/kg; procedure, shortened: as §4

Free fatty acid receptor 1 (Homo sapiens, UniProt O14842), sequence (O14842 whole entry): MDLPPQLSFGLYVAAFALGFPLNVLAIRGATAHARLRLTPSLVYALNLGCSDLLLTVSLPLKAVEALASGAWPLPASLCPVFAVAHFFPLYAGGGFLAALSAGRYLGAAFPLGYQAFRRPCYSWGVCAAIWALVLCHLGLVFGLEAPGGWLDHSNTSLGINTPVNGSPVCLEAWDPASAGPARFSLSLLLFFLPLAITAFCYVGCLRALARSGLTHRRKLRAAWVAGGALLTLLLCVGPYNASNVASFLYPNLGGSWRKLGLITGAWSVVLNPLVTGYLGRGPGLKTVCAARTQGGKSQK

| EC50 [1] [nM] | EC50 [2] [nM] | logD [3] | Structure (SMILES) | also measured |
| --- | --- | --- | --- | --- |
| 370 | 290 |  | CCOC(CC(=O)O)c1ccc(OCc2ccc(C)cc2)cc1 (configuration not stated) |  |
| 9.3 | 130 |  | Cc1cc(OCc2cccc(-c3c(C)cccc3C)c2)ncc1CCC(=O)O |  |
| 2500 | 9100 |  | Cc1cc(CCC(=O)O)cnc1OCc1cccc(-c2c(C)cccc2C)c1 |  |
| 3.8 | 16 | 2.5 | Cc1cccc(C)c1-c1cccc(COc2cnc(CCC(=O)O)cn2)c1 |  |
| 13 | 99 |  | O=C(O)CCc1ccc(NCc2cccc(Oc3ccccc3)c2)cc1 [GW9508] |  |
| 3.5 | 38 | 3 | Cc1cccc(C)c1-c1cccc(COc2ccc(CCC(=O)O)cn2)c1 | clearance [4]: 20 mL/min/kg; half-life [5]: 14.4 min; AUC [6]: 2000 ng·h/mL; Vd [7]: 0.22 L/kg; Cmax [8]: 3500 ng/mL; bioavailability [9]: 24% |
| 8.6 | 250 |  | Cc1cccc(C)c1-c1cccc(COc2ccc(CC(F)C(=O)O)cn2)c1 (configuration not stated) | inhibition [10]: 58% |
| 6.7 | 18 | > 3.3 | Cc1cccc(C)c1-c1cccc(COc2ccc(CCC(=O)O)cc2)c1 | inhibition [10]: 58%; bioavailability [11]: 0.9% |
| 120 | > 10000 |  | COC(Cc1ccc(OCc2cccc(-c3c(C)cccc3C)c2)nc1)C(=O)O (configuration not stated) |  |
| 35 | 78 |  | CCOC(CC(=O)O)c1ccc(OCc2cccc(C)c2)cc1 (configuration not stated) |  |
| 71 | 210 | 2.4 | Cc1cccc(C)c1-c1cccc(COc2ccc(CCC(=O)O)nc2)c1 |  |
| 10 | 320 | 3.3 | Cc1cccc(C)c1-c1cccc(COc2ccc(C(C)CC(=O)O)cn2)c1 (configuration not stated) | inhibition [10]: 39% |
| 65 | 2100 |  | Cc1cccc(C)c1-c1cccc(COc2ccc(CC(C)C(=O)O)cn2)c1 (configuration not stated) |  |
| 65 | 540 |  | Cc1cccc(C)c1-c1cccc(COc2ncc(CCC(=O)O)s2)c1 |  |
| 230 | 760 | 0.7 | CCOC(CC(=O)O)c1ccc(OCc2ccccc2)nc1 (configuration not stated) | inhibition [10]: 1% |
| 420 | 310 |  | Cc1cccc(C)c1-c1cccc(COc2ccc(CCC(=O)O)nn2)c1 |  |
| 49 | 190 |  | Cc1cccc(C)c1-c1cccc(COc2cc3c(cn2)C(CC(=O)O)OC3)c1 (configuration not stated) |  |
| 81 | 1100 |  | Cc1cccc(C)c1-c1cccc(COc2ccc(CCC(=O)O)c(C)n2)c1 |  |
| 18 | 96 |  | Cc1cccc(C)c1-c1cccc(COc2ccc(C(F)CC(=O)O)cn2)c1 (configuration not stated) | inhibition [10]: 91% |
| 52 | 840 | > 2.4 | Cc1cccc(C)c1-c1cccc(COc2ccc(CCC(=O)O)s2)c1 |  |
| 20 | 79 | 1.2 | CCOC(CC(=O)O)c1ccc(OCc2ccccc2C)cc1 (configuration not stated) | Cmax [12]: 14000 ng/mL; inhibition [10]: 6%; Activity [13]: Active; AUC at 0.5 h [14]: 19000 ng·h/mL; bioavailability [15]: 64%; Cmax [16]: 51000 ng/mL; AUC at 0.5 h [17]: 78000 ng·h/mL; AUC [18]: 5300 ng·h/mL; clearance [19]: 6.17 mL/min/kg; AUC at 0.5 h [20]: 4800 ng·h/mL; Cmax [21]: 4100 ng/mL; Cmax [22]: 3300 ng/mL; Activity [23]: Dose-dependent effect; fold change (FC) [24]: 3; half-life [25]: 22.2 min; Vd [26]: 0.16 L/kg; Activity [27]: Dose-dependent effect |
|  |  |  | N[C@@H](CC(=O)N1CCn2c(nnc2C(F)(F)F)C1)Cc1cc(F)c(F)cc1F | Activity [28]: Active |
| 130 | 1400 | 2 | Cc1cccc(C)c1-c1cccc(COc2ncc(CCC(=O)O)cn2)c1 |  |
| 14 | 130 | 2.8 | CCOC(CC(=O)O)c1ccc(OCc2cccc(-c3c(C)cccc3C)c2)nc1 (configuration not stated) | inhibition [10]: 66% |
